Key:
Format in all cases: functional
[1] = system: PC-3; assay: Cytotoxicity against human PC3 cells assessed as cell growth at 10 uM after 48 hrs by SRB assay relative to untreated control; details: PC-3, 48 h, read-out: Activity
In short: (§1)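 NCI-60 one-dose screen: each agent added at 10 µM, cultures incubated 48 h. Endpoint by sulforhodamine B protein-binding dye read spectrophotometrically; growth expressed as percent of untreated control cells.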

[2] = Cytotoxicity against human OVCAR5 cells assessed as cell growth at 10 uM after 48 hrs by SRB assay relative to untreated control; details: OVCAR-5, 48 h, read-out: Activity; in short: as §1
[3] = system: UACC-62; assay: Cytotoxicity against human UACC62 cells assessed as cell growth at 10 uM after 48 hrs by SRB assay relative to untreated control; details: UACC-62, 48 h, read-out: Activity
In short: (§2)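 NCI-60 single-dose screen. Compounds were added to the cultures at 10 μM and incubated for 48 h. The end point was sulforhodamine B protein staining read spectrophotometrically. Growth is reported as percent of untreated control cells.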

[4] = system: NCI-H226; assay: Cytotoxicity against human NCI-H226 cells assessed as cell growth at 10 uM after 48 hrs by SRB assay relative to untreated control; details: NCI-H226, 48 h, read-out: Activity; in short: as §1
[5] = Cytotoxicity against human UO31 cells assessed as cell growth at 10 uM after 48 hrs by SRB assay relative to untreated control; details: UO-31, 48 h, read-out: Activity; in short: as §2
[6] = Cytotoxicity against human UACC257 cells assessed as cell growth at 10 uM after 48 hrs by SRB assay relative to untreated control; details: UACC-257, 48 h, read-out: Activity; in short: as §2
[7] = system: ACHN; assay: Cytotoxicity against human ACHN cells assessed as cell growth at 10 uM after 48 hrs by SRB assay relative to untreated control; details: read-out: Activity
In short: (§3)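 NCI-60 panel screen at a single concentration of 10 μM with 48 h incubation. Cell density measured by sulforhodamine B protein-binding dye and read spectrophotometrically. Growth expressed as percent of untreated control cells.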

[8] = system: SR; assay: Cytotoxicity against human SR cells assessed as cell growth at 10 uM after 48 hrs by SRB assay relative to untreated control; details: read-out: Activity; in short: as §2
[9] = system: U-251; assay: Cytotoxicity against human U251 cells assessed as cell growth at 10 uM after 48 hrs by SRB assay relative to untreated control; details: U-251, 48 h, read-out: Activity; in short: as §2
[10] = system: SW-620; assay: Cytotoxicity against human SW620 cells assessed as cell growth at 10 uM after 48 hrs by SRB assay relative to untreated control; details: SW-620, 48 h, read-out: Activity; in short: as §2
[11] = system: MDA-MB-468; assay: Cytotoxicity against human MDA-MB-468 cells assessed as cell growth at 10 uM after 48 hrs by SRB assay relative to untreated control; details: MDA-MB-468, 48 h, read-out: Activity; in short: as §1
[12] = system: RXF 393; assay: Cytotoxicity against human RXF393 cells assessed as cell growth at 10 uM after 48 hrs by SRB assay relative to untreated control; details: RXF 393, 48 h, read-out: Activity; in short: as §1
[13] = system: HCT-15; assay: Cytotoxicity against human HCT15 cells assessed as cell growth at 10 uM after 48 hrs by SRB assay relative to untreated control; details: HCT-15, 48 h, read-out: Activity; in short: as §3
[14] = system: 786-0; assay: Cytotoxicity against human […] cells assessed as cell growth at 10 uM after 48 hrs by SRB assay relative to untreated control; details: 786-0, 48 h, read-out: Activity; in short: as §3
[15] = system: MCF7; assay: Cytotoxicity against human MCF7 cells assessed as cell growth at 10 uM after 48 hrs by SRB assay relative to untreated control; details: MCF7, 48 h, read-out: Activity; in short: as §3
[16] = system: BT-549; assay: Cytotoxicity against human BT549 cells assessed as cell growth at 10 uM after 48 hrs by SRB assay relative to untreated control; details: BT-549, 48 h, read-out: Activity; in short: as §3
[17] = system: MDA-MB-231; assay: Cytotoxicity against human MDA-MB-231 cells assessed as cell growth at 10 uM after 48 hrs by SRB assay relative to untreated control; details: MDA-MB-231, 48 h, read-out: Activity; in short: as §1
[18] = system: K562; assay: Cytotoxicity against human K562 cells assessed as cell growth at 10 uM after 48 hrs by SRB assay relative to untreated control; details: K562, 48 h, read-out: Activity; in short: as §3
[19] = system: HT-29; assay: Cytotoxicity against human HT-29 cells assessed as cell growth at 10 uM after 48 hrs by SRB assay relative to untreated control; details: HT-29, 48 h, read-out: Activity; in short: as §3
[20] = system: COLO 205; assay: Cytotoxicity against human COLO205 cells assessed as cell growth at 10 uM after 48 hrs by SRB assay relative to untreated control; details: COLO 205, 48 h, read-out: Activity; in short: as §3
[21] = system: SNB-19; assay: Cytotoxicity against human SNB19 cells assessed as cell growth at 10 uM after 48 hrs by SRB assay relative to untreated control; details: SNB-19, 48 h, read-out: Activity; in short: as §2
[22] = system: NCI-H522; assay: Cytotoxicity against human NCI-H522 cells assessed as cell growth at 10 uM after 48 hrs by SRB assay relative to untreated control; details: NCI-H522, 48 h, read-out: Activity; in short: as §1
[23] = system: LOX IMVI; assay: Cytotoxicity against human LOXIMVI cells assessed as cell growth at 10 uM after 48 hrs by SRB assay relative to untreated control; details: read-out: Activity; in short: as §3
[24] = system: OVCAR-3; assay: Cytotoxicity against human OVCAR3 cells assessed as cell growth at 10 uM after 48 hrs by SRB assay relative to untreated control; details: OVCAR-3, 48 h, read-out: Activity; in short: as §1
[25] = system: NCI-H460; assay: Cytotoxicity against human NCI-H460 cells assessed as cell growth at 10 uM after 48 hrs by SRB assay relative to untreated control; details: NCI-H460, 48 h, read-out: Activity; in short: as §1
[26] = system: CAKI-1; assay: Cytotoxicity against human Caki1 cells assessed as cell growth at 10 uM after 48 hrs by SRB assay relative to untreated control; details: CAKI-1, 48 h, read-out: Activity; in short: as §3
[27] = system: MOLT-4; assay: Cytotoxicity against human MOLT4 cells assessed as cell growth at 10 uM after 48 hrs by SRB assay relative to untreated control; details: MOLT-4, 48 h, read-out: Activity; in short: as §1
[28] = system: KM12; assay: Cytotoxicity against human KM12 cells assessed as cell growth at 10 uM after 48 hrs by SRB assay relative to untreated control; details: KM12, 48 h, read-out: Activity; in short: as §3
[29] = system: NCI-H322M; assay: Cytotoxicity against human NCI-H322M cells assessed as cell growth at 10 uM after 48 hrs by SRB assay relative to untreated control; details: read-out: Activity; in short: as §1
[30] = system: SNB-75; assay: Cytotoxicity against human SNB75 cells assessed as cell growth at 10 uM after 48 hrs by SRB assay relative to untreated control; details: SNB-75, 48 h, read-out: Activity; in short: as §2
[31] = system: OVCAR-8; assay: Cytotoxicity against human OVCAR8 cells assessed as cell growth at 10 uM after 48 hrs by SRB assay relative to untreated control; details: OVCAR-8, 48 h, read-out: Activity; in short: as §1

SMILES: Cc1ccc(C2=Nc3nc4ccccn4c3C(=O)[C@@H]3CCCN23)cc1
- growth at 10 µM [1]: 81.9%
- growth at 10 µM [2]: 91.1%
- growth at 10 µM [3]: 101%
- growth at 10 µM [4]: 86.5%
- growth at 10 µM [5]: 80.3%
- growth at 10 µM [6]: 98.8%
- growth at 10 µM [7]: 93.9%
- growth at 10 µM [8]: 88.5%
- growth at 10 µM [9]: 99.1%
- growth at 10 µM [10]: 101%
- growth at 10 µM [11]: 94.8%
- growth at 10 µM [12]: 85.2%
- growth at 10 µM [13]: 95.3%
- growth at 10 µM [14]: 98.1%
- growth at 10 µM [15]: 89%
- growth at 10 µM [16]: 94.2%
- growth at 10 µM [17]: 93.8%
- growth at 10 µM [18]: 104%
- growth at 10 µM [19]: 101%
- growth at 10 µM [20]: 94.4%
- growth at 10 µM [21]: 92.2%
- growth at 10 µM [22]: 102%
- growth at 10 µM [23]: 87.4%
- growth at 10 µM [24]: 96.7%
- growth at 10 µM [25]: 102%
- growth at 10 µM [26]: 91.8%
- growth at 10 µM [27]: 92.4%
- growth at 10 µM [28]: 98.6%
- growth at 10 µM [29]: 104%
- growth at 10 µM [30]: 90%
- growth at 10 µM [31]: 98.1%

SMILES: O=C1c2c(nc3ccccn23)N=C(c2ccccc2)N2CCC[C@@H]12
- growth at 10 µM [1]: 92.6%
- growth at 10 µM [2]: 94.2%
- growth at 10 µM [3]: 107%
- growth at 10 µM [4]: 94.9%
- growth at 10 µM [5]: 88.7%
- growth at 10 µM [6]: 94.5%
- growth at 10 µM [7]: 97.9%
- growth at 10 µM [8]: 118%
- growth at 10 µM [9]: 96.2%
- growth at 10 µM [10]: 102%
- growth at 10 µM [11]: 101%
- growth at 10 µM [12]: 98.5%
- growth at 10 µM [13]: 93.8%
- growth at 10 µM [14]: 97.9%
- growth at 10 µM [15]: 93%
- growth at 10 µM [16]: 99.1%
- growth at 10 µM [17]: 94.6%
- growth at 10 µM [18]: 124%
- growth at 10 µM [19]: 114%
- growth at 10 µM [20]: 99.3%
- growth at 10 µM [21]: 103%
- growth at 10 µM [22]: 127%
- growth at 10 µM [23]: 90.1%
- growth at 10 µM [24]: 105%
- growth at 10 µM [25]: 103%
- growth at 10 µM [26]: 95.4%
- growth at 10 µM [27]: 111%
- growth at 10 µM [28]: 101%
- growth at 10 µM [29]: 106%
- growth at 10 µM [30]: 88.3%
- growth at 10 µM [31]: 98.7%

SMILES: Cc1ccc(C2=Nc3nc4ccccn4c3C(=O)[C@H](C)N2)cc1
- growth at 10 µM [1]: 72.9%
- growth at 10 µM [2]: 94%
- growth at 10 µM [3]: 80.1%
- growth at 10 µM [4]: 80.5%
- growth at 10 µM [5]: 45.9%
- growth at 10 µM [6]: 90.3%
- growth at 10 µM [7]: 81%
- growth at 10 µM [8]: 42.2%
- growth at 10 µM [9]: 95.5%
- growth at 10 µM [10]: 82.3%
- growth at 10 µM [11]: 91.1%
- growth at 10 µM [12]: 105%
- growth at 10 µM [13]: 71.9%
- growth at 10 µM [14]: 98.4%
- growth at 10 µM [15]: 71.2%
- growth at 10 µM [16]: 85.7%
- growth at 10 µM [17]: 79.7%
- growth at 10 µM [18]: 47.1%
- growth at 10 µM [19]: 82.8%
- growth at 10 µM [20]: 80.4%
- growth at 10 µM [21]: 95.5%
- growth at 10 µM [22]: 66.5%
- growth at 10 µM [23]: 88.6%
- growth at 10 µM [24]: 90.4%
- growth at 10 µM [25]: 94.5%
- growth at 10 µM [26]: 86.1%
- growth at 10 µM [27]: 75.9%
- growth at 10 µM [28]: 70.3%
- growth at 10 µM [29]: 81.7%
- growth at 10 µM [30]: 68%
- growth at 10 µM [31]: 93.8%

Reference: ChEMBL document CHEMBL3124806, “Imidazopyridine-fused [1,3]-diazepinones: synthesis and antiproliferative activity” (Eur J Med Chem, 2014)
